Our source for the Activity values is ChEMBL document CHEMBL4118256, “Second Generation of Mannich Base-Type Derivatives with in Vivo Activity against Trypanosoma cruzi” (J Med Chem, 2018).

Each structure is given as a SMILES string. Calls of active or inactive are those of the source. No cut-off for these calls is given here.

Series [1] deals with Trypanosoma cruzi. In words: Antitrypanosomal activity against Trypanosoma cruzi MHOM/Pe/2011/Arequipa DTU 5 trypamastigotes infected in Balb/c mouse assessed as reduction in parasitaemia level at 100 mg/kg, po once daily for 5 consecutive days starting from day 10 post infection measured up to day 50 post infection by Neubauer chamber method. The format is functional, organism-based.

The subject of series [2] is Mus musculus. In words: Cardiotoxicity in Balb/c mouse infected with Trypanosoma cruzi MHOM/Pe/2011/Arequipa DTU 5 trypamastigotes assessed as decrease in serum LDH level at […], po once daily for 5 consecutive days starting from day 10 post infection measured on day 16 post infection by biochemical analysis relative to control. The format is toxicity, organism-based. The following applies: in vivo. Also noted: scale not given: the % may be the effect or the level left. In a few lines:
(§1)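 Serum clinical chemistry in Arequipa-infected female BALB/c mice. Oral 20 mg·kg-1 per day for 5 days, started day 10 or day 75 pi. Samples taken at day 16 pi or day 81 pi, and on necropsy day. Markers: CK-MB and LDH (U/L), AST, ALT and alkaline phosphatase (U/L), total bilirubin. Results scored relative to infected untreated controls; uninfected reference n = 15.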

Series [3] deals with Mus musculus. In words: Cardiotoxicity in Balb/c mouse infected with Trypanosoma cruzi MHOM/Pe/2011/Arequipa DTU 5 trypamastigotes assessed as decrease in ratio of creatine kinase in muscle to brain at 100 mg/kg, po once daily for 5 consecutive days starting from day 75 post infection measured on day 127 post infection by biochemical analysis relative to control. Type of series: toxicity, organism-based. More on the design: scale not given: the % may be the effect or the level left. Particulars: in vivo.

For series [4], the system named is Trypanosoma cruzi. In words: Antitrypanosomal activity against Trypanosoma cruzi MHOM/Pe/2011/Arequipa DTU 5 trypamastigotes infected in Balb/c mouse assessed as parasitaemia reactivation at 100 mg/kg, po pretreated once daily for 5 consecutive days starting from day 10 post infection followed by cyclophosphamide-induced immunosuppression on day 100 post infection every 4 days for a maximum of 3 doses measured up to 1 week post immunosuppression by Neubauer chamber method. Type of series: functional.

Series [5] relates to Mus musculus. In words: Cardiotoxicity in Balb/c mouse infected with Trypanosoma cruzi MHOM/Pe/2011/Arequipa DTU 5 trypamastigotes assessed as decrease in ratio of creatine kinase in muscle to brain at […], po once daily for 5 consecutive days starting from day 10 post infection measured on day 16 post infection by biochemical analysis relative to control. The following applies: in vivo. More on the design: scale not given: the % may be the effect or the level left. Type of series: toxicity, organism-based. In a few lines: as §1

In series [6] the test system is Mus musculus. In words: Hepatotoxicity in Balb/c mouse infected with Trypanosoma cruzi MHOM/Pe/2011/Arequipa DTU 5 trypamastigotes assessed as increase in ratio of serum AST to GOT level at […], po once daily for 5 consecutive days starting from day 75 post infection measured on day 127 post infection by biochemical analysis relative to control. The format is toxicity, organism-based. Particulars: in vivo.

The subject of series [7] is Mus musculus. In words: Hepatotoxicity in Balb/c mouse infected with Trypanosoma cruzi MHOM/Pe/2011/Arequipa DTU 5 trypamastigotes assessed as change in alkaline phosphatase level at […], po once daily for 5 consecutive days starting from day 10 post infection measured on day 16 post infection by biochemical analysis relative to control. The following applies: in vivo. The format is toxicity, organism-based. In a few lines:
as §1

Series [8] deals with Mus musculus. Kind of series: Hepatotoxicity in Balb/c mouse infected with Trypanosoma cruzi MHOM/Pe/2011/Arequipa DTU 5 trypamastigotes assessed as change in total bilirubin level at […], po once daily for 5 consecutive days starting from day 75 post infection measured on day 81 post infection by biochemical analysis relative to control. The format is toxicity, organism-based. The following applies: in vivo. An outline of the steps: as §1

Series [9] concerns Trypanosoma cruzi. In words: Antitrypanosomal activity against Trypanosoma cruzi MHOM/Pe/2011/Arequipa DTU 5 trypamastigotes infected in Balb/c mouse assessed as reduction in Ig-G level in serum at 20 mg/kg, po once daily for 5 consecutive days starting from day 10 post infection measured on day 16 post infection by ELISA. Type of series: functional, organism-based. An outline of the steps:
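Female BALB/c mice (8-10 weeks, 20-25 g), six per group, infected i.p. with 5 x 10^5 Arequipa bloodstream trypomastigotes. Compound was given orally once daily for 5 days from day 10 or day 75 pi, at 20 mg·kg-1 per day in 5 % DMSO/0.5 % HPMC. Anti-T. cruzi IgG in serum was measured by ELISA with Fe-SOD antigen, read as OD 490 nm.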

In series [10] the test system is Trypanosoma cruzi. In words: Antitrypanosomal activity against Trypanosoma cruzi MHOM/Pe/2011/Arequipa DTU 5 trypamastigotes infected in Balb/c mouse assessed as reduction in parasitaemia level at 20 mg/kg, po once daily for 5 consecutive days starting from day 10 post infection measured on day 23 post infection by Neubauer chamber method relative to control. More on the design: scale not given: the % may be the effect or the level left. The format is functional. In a few lines: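 Six female BALB/c mice per group, infected i.p. with 5 x 10^5 Arequipa bloodstream trypomastigotes in PBS. Oral dosing once daily for 5 days from day 10 pi, 20 mg·kg-1 per day in aqueous 5 % DMSO/0.5 % HPMC, vehicle to controls. Blood trypomastigotes counted in a Neubauer chamber (parasites·mL-1); means ± SD.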

Series [11] concerns Mus musculus. In words: Hepatotoxicity in Balb/c mouse infected with Trypanosoma cruzi MHOM/Pe/2011/Arequipa DTU 5 trypamastigotes assessed as increase in ratio of serum AST to GOT level at 20 mg/kg, po once daily for 5 consecutive days starting from day 75 post infection measured on day 127 post infection by biochemical analysis relative to control. Type of series: toxicity, organism-based. Particulars: in vivo.

The subject of series [12] is Trypanosoma cruzi. In words: Antitrypanosomal activity against Trypanosoma cruzi MHOM/Pe/2011/Arequipa DTU 5 trypamastigotes infected in Balb/c mouse assessed as reduction in parasitaemia reactivation in heart tissue at 20 mg/kg, po pretreated once daily for 5 consecutive days starting from day 10 post infection followed by cyclophosphamide-induced immunosuppression on day 100 post infection every 4 days for a maximum of 3 doses measured on day 127 post infection by PCR method. Type of series: functional. More on the design: scale not given: the % may be the effect or the level left. An outline of the steps:
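Necropsy on day 127 pi after oral treatment and cyclophosphamide immunosuppression. Tissue DNA was amplified by PCR targeting the ~300 bp T. cruzi SOD gene, 200 nM each primer, 30 cycles with 55.5 °C annealing. Products run on 2 % agarose; positive organs counted out of six mice.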

For series [13], the system named is Mus musculus. In words: Hepatotoxicity in Balb/c mouse infected with Trypanosoma cruzi MHOM/Pe/2011/Arequipa DTU 5 trypamastigotes assessed as increase in ratio of serum ALT to GPT level at 20 mg/kg, po once daily for 5 consecutive days starting from day 10 post infection measured on day 16 post infection by biochemical analysis relative to control. The format is toxicity, organism-based. Particulars: in vivo.

The subject of series [14] is Trypanosoma cruzi. In words: Antitrypanosomal activity against Trypanosoma cruzi MHOM/Pe/2011/Arequipa DTU 5 trypamastigotes infected in Balb/c mouse assessed as reduction in parasitaemia reactivation in spleen tissue at 20 mg/kg, po pretreated once daily for 5 consecutive days starting from day 10 post infection followed by cyclophosphamide-induced immunosuppression on day 100 post infection every 4 days for a maximum of 3 doses measured on day 127 post infection by PCR method. The format is functional. Also noted: scale not given: the % may be the effect or the level left.

Series [15] relates to Mus musculus. In words: Nephrotoxicity in Balb/c mouse infected with Trypanosoma cruzi MHOM/Pe/2011/Arequipa DTU 5 trypamastigotes assessed as increase in uric acid level in serum at […], po once daily for 5 consecutive days starting from day 10 post infection measured on day 127 post infection by biochemical analysis relative to control. Particulars: in vivo. Type of series: toxicity, organism-based.

Series [16] relates to Mus musculus. In words: Nephrotoxicity in Balb/c mouse infected with Trypanosoma cruzi MHOM/Pe/2011/Arequipa DTU 5 trypamastigotes assessed as increase in urea level in serum at […], po once daily for 5 consecutive days starting from day 10 post infection measured on day 16 post infection by biochemical analysis relative to control. Type of series: toxicity, organism-based. The following applies: in vivo.

Regarding `COc1ccc(C(=O)CCN2CCN(c3ccc(Cl)cc3)CC2)cc1`, the result in the series on Trypanosoma cruzi [1] was Active. Moreover, the Activity entry is reported as “<= 20%” with Mus musculus [2], “<= 10%” in the series with Mus musculus [3], 12% in the series on Trypanosoma cruzi [4] and “<= 20%” with Mus musculus [5].
Regarding `COc1ccc(C(=O)CCN2CCN(c3ccc([N+](=O)[O-])cc3)CC2)cc1`, the Activity result in the series on Mus musculus [6] is “<= 20%”; in the series on Mus musculus [7], < 10%; in the series on Mus musculus [8] it was < 10%.
`O=C(Cn1ccnc1[N+](=O)[O-])NCc1ccccc1` [BENZNIDAZOLE]: the outcome with Trypanosoma cruzi [9] was Active. For the same molecule, the Activity with Trypanosoma cruzi [10] was 70%; in the series on Mus musculus [11] it was “<= 10%”; in the series with Trypanosoma cruzi [12], 33%; with Mus musculus [13], > 40%; in the series with Trypanosoma cruzi [14] it was 33%.
For the molecule `COc1ccc(C(=O)CCN2CCN(c3ccc(F)cc3)CC2)cc1`, the Activity entry is on record as “<= 10%” in the series with Mus musculus [15] and “<= 30%” with Mus musculus [16].
